Data from publication PMC4467237 (Clinical Pharmacology in Drug Development, 2014).
“Also recorded” adds a separate entry of the source. Read-outs that look alike come from different tables or passages of the source. Marks after values point to notes of the source that are not given here.

Key:
[1] = cited from earlier work
[2] = healthy volunteers, cited from earlier work
CYP3A4 = conditions: lenvatinib 0.1–10 µg/mL, human liver microsomes and human recombinant CYPs; ref Eisai data on file; cited from earlier work
[3] = human; cited from earlier work
[4] = format: in vivo, human; conditions: for AUC(0-t) / AUC(0-inf) / Tmax / half-life: human, plasma, oral
[5] = single agent, Phase I and II studies; cited from earlier work
Safety assessments = format: in vivo, human
In short: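 Healthy adults in a randomized two-sequence crossover with a 14-day washout. Each period gave an oral 400 mg interacting drug or placebo once daily for 18 days, plus a single oral 5 mg test compound on day 5 after a 10-h fast. AEs checked daily, graded mild/moderate/severe and for causality, coded in MedDRA v14.0. Vital signs taken before PK draws. Labs, 12-lead ECG and physical exam at baseline, predose and discharge. Summarized descriptively in dosed subjects with ≥1 postdose assessment.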

[6] = 5 mg lenvatinib + ketoconazole 400 mg/day [B], n = 16
[7] = 5 mg lenvatinib + placebo [A], n = 16
[8] = 5 mg, arithmetic mean (SD), 5 mg lenvatinib + placebo [A], n = 16
[9] = 5 mg, geometric mean (%CV), 5 mg lenvatinib + placebo [A], n = 16
[10] = arithmetic mean (SD), 5 mg lenvatinib + ketoconazole 400 mg/day [B], n = 16
[11] = geometric mean (%CV), 5 mg lenvatinib + ketoconazole 400 mg/day [B], n = 16

Cc1cn(-c2cc(NC(=O)c3ccc(C)c(Nc4nccc(-c5cccnc5)n4)c3)cc(C(F)(F)F)c2)cn1 [nilotinib]
Increase in AUC with ketoconazole coadministration ([1]; nilotinib): more than 200%
Increase in Cmax with ketoconazole coadministration ([1]; nilotinib): 84%

COc1cc2nccc(Oc3ccc(NC(=O)NC4CC4)c(Cl)c3)c2cc1C(N)=O [Lenvatinib]
Median tmax ([2]; range 1–4 hours): 2 h
Mean t½ ([2]; range 11–57 hours): 27.6 h
AUC0–∞ [2]: 1409 ng·h/mL
Mean Cmax [2]: 144.5 ng/mL
Share of CYP3A4 in the CYP-mediated metabolism of lenvatinib (CYP3A4): > 80%
Renal clearance as contributor to oral clearance [3]: 1–2%
Terminal exponential half-life (t½,z) [3]: ~28 h
CL/F, arithmetic mean (SD) [4, 6]: 7.70 (1.49) L/h
tlag, arithmetic mean (SD) [4, 6]: 0.06 (0.17) ^e h
CL/F, arithmetic mean (SD) [4, 7]: 8.78 (1.40) L/h
tlag, arithmetic mean (SD) [4, 7]: 0.16 (0.24) ^b h
Increase in Cmax with ketoconazole versus placebo ([4]; 5 mg lenvatinib, ketoconazole 400 mg/day): 19%
Percent extrapolation of AUC0–∞ ([4]; across all subjects): < 4%
Median time at which Cmax was achieved ([4]; both treatment conditions (placebo or ketoconazole)): 3 h
AUC(0-t) [4, 8]: 571 ng·h/mL
AUC(0-t) [4, 9]: 564 ng·h/mL
AUC(0-inf) [4, 8]: 584 ng·h/mL
AUC(0-inf) [4, 9]: 577 ng·h/mL
Tmax ([4]; 5 mg, tmax median (range), 5 mg lenvatinib + placebo [A]): 3 h
Tmax ([4]; 5 mg, tmax, arithmetic mean (SD), 5 mg lenvatinib + placebo [A], n = 16): 3.13 h
half-life ([4]; 5 mg, t½ median (range), 5 mg lenvatinib + placebo [A]): 29 h
AUC(0-t) [4, 10]: 661 ng·h/mL
AUC(0-t) [4, 11]: 647 ng·h/mL
AUC(0-inf) [4, 10]: 676 ng·h/mL
AUC(0-inf) [4, 11]: 662 ng·h/mL
Tmax ([4]; tmax median (range), 5 mg lenvatinib + ketoconazole [B]): 3 h
Tmax ([4]; tmax, arithmetic mean (SD), 5 mg lenvatinib + ketoconazole 400 mg/day [B], n = 16): 2.56 h
half-life ([4]; t½ median (range), 5 mg lenvatinib + ketoconazole [B]): 29.2 h
half-life ([4]; t½, arithmetic mean (SD), 5 mg lenvatinib + ketoconazole 400 mg/day [B], n = 16): 28.3 h
Decrease in apparent mean clearance in the ketoconazole treatment group ([4]; versus placebo): ~12%
Difference in tmax, t½ or tlag between the two treatments ([4]; visual assessment, ketoconazole versus placebo): No changes; also recorded: no difference
Maximum tolerated dose [5]: 25 mg/day
Subjects reporting treatment-emergent AEs (Safety assessments; following ketoconazole with lenvatinib, 18 subjects): 44%
Subjects reporting treatment-emergent AEs (Safety assessments; following placebo with lenvatinib, 17 subjects): 59%
ECG results (Safety assessments; overall, both treatments): either normal or considered not clinically significant
Serious TEAEs (Safety assessments; overall, both treatments): No serious TEAEs were reported
Subjects with treatment-related TEAEs (Safety assessments; overall, both treatments): 22%
Subjects reporting treatment-emergent AEs (Safety assessments; overall, both treatments, N = 18): 72%
Hypertension (Safety assessments; single-dose lenvatinib 5 mg alone or with ketoconazole, healthy subjects): not observed

Cc1ccc(NC(=O)c2ccc(CN3CCN(C)CC3)cc2)cc1Nc1nccc(-c2cccnc2)n1 [imatinib]
Increase in AUC with ketoconazole coadministration ([1]; imatinib): 40%
